Experiments:
HaCaT [1] = assay: Cytotoxicity against human HaCaT cells assessed as LDH release at 2 uM after 4 hrs by UV method; assay type: cell-based
Outline: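 HaCaT cells were given compound at 2 μM for 4 h at 37 °C. Extracellular LDH in the supernatant was read by the UV method with pyruvate and NADH and reported as mU/mL. Vehicle control was 0.2% DMSO in medium; Brij 35 plus ultrasound was the positive control. N = 3.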

HaCaT [2] = assay: Antihyperproliferative activity against human HaCaT cells after 48 hrs by phase contrast microscopy; assay type: functional, cell-based
Outline: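 HaCaT keratinocytes were exposed for 48 h, then dispersed cells were counted under phase contrast. Inhibition was (1 − test/control) × 100, with test N = 3 and control N = 6–8, checked by Student's t test (P < 0.05). IC50 came from nonlinear regression.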

HaCaT [3] = assay: Activity in dicoumarol-treated human HaCaT cells assessed as superoxide generation by flow cytometry (reference value: 407.59 +/- 68.7 ); assay type: functional
HaCaT [4] = assay: Induction of superoxide generation in human HaCaT cells at 5 micomol/L after 18 hrs by flow cytometry (reference value: 367.5 +/- 80.1 ); assay type: functional
Outline: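 HaCaT cells grown 24 h at 37 °C in DMEM with 10% FBS, then given compound at 5 μM for 18 h (0.1% DMSO final). DHE loaded for 30 min in the dark. Cells trypsinized and 2-OH-E⁺ fluorescence measured by flow cytometry (FL2, 550–600 nm) on 10000 live cells, dead cells gated out. Mean fluorescence intensity, mean ± SD, N = 3. DMSO-only control.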

[5] = target: NQO1 protein (Homo sapiens) (UniProt Q3B792); assay: Activity of human recombinant NQO-1 assessed as rate of superoxide generation measuring SOD-inhibitable reduction of succinoylated cytochrome c per unit enzyme at 25 umol/ml by spectrophotometry in presence of catalase and DTPA (reference value: 0.2 +/- 0.1 micomol/L/min)
Sequence of NQO1 protein (Homo sapiens) (Q3B792 as listed by the source): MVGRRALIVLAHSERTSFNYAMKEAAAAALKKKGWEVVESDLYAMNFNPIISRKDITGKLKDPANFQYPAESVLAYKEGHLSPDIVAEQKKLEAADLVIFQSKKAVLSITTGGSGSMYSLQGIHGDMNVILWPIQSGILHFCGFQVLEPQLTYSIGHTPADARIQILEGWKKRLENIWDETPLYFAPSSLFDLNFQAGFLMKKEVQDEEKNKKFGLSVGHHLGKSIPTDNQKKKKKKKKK

HaCaT [6] = assay: Induction of superoxide generation in human HaCaT cells at 50 uM after 30 min by flow cytometry (reference value: 7.1 +/- 5.2 ); assay type: functional
[7] = target: T1, NADPH--cytochrome P450 reductase (Homo sapiens, UniProt P16435); assay: Activity of human recombinant cytochrome P450 reductase assessed as rate of superoxide generation measuring SOD-inhibitable reduction of succinoylated cytochrome c per 2 mU enzyme at 100 umol/ml by spectrophotometry in presence of catalase and DTPA (reference value: 0.2 +/- 0.1 micomol/L/min)
T1 sequence (P16435 whole entry): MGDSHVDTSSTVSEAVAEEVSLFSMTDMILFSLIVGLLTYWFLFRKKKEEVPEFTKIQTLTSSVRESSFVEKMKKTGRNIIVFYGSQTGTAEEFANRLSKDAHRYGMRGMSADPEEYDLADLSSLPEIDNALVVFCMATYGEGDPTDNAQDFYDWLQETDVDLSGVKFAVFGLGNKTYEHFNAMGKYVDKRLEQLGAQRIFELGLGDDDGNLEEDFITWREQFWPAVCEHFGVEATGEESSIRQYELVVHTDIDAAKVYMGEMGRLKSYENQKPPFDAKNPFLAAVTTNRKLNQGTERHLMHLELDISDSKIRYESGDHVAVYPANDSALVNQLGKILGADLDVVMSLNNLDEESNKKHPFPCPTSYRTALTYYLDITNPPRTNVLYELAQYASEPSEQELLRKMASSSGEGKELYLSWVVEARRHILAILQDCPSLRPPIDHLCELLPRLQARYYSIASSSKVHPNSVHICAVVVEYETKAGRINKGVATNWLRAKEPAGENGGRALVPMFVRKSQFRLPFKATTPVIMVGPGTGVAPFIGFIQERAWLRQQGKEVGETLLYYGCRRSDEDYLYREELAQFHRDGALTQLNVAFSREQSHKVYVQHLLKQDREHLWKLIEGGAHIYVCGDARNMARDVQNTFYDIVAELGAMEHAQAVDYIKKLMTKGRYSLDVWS

HaCaT [8] = assay: Ratio of compound IC50 to beta-lapachone IC50 for human HaCaT cells; assay type: functional
HaCaT [9] = assay: Ratio of compound IC50 to anthralin IC50 for human HaCaT cells; assay type: functional

SMILES	Activity (HaCaT [1]) [mU/ml]	IC50 (HaCaT [2]) [µM]	other results
CC1(C)CCC2=C(O1)c1ccccc1C(=O)C2=O [LAPACHONE]	268	0.9	–
O=C(Oc1ccccc1)c1cc2c(o1)C(=O)c1ccccc1C2=O	–	> 30	–
CCOC(=O)C(=Cc1cc2c(o1)C(=O)c1ccccc1C2=O)C(=O)OCC	186	1.11	–
O=C1c2ccccc2C(=O)c2oc([N+](=O)[O-])cc21	–	2	–
O=C(OCc1cccs1)c1cc2c(o1)C(=O)c1ccccc1C2=O	–	14.3	–
COc1c2ccccc2c(OC)c2oc(C(=O)c3ccccc3)cc12	–	> 30	–
Cc1cc2c(o1)C(=O)c1ccccc1C2=O	–	7.54	Flu intensity (HaCaT [3]): 830.9; Flu intensity (HaCaT [4]): 420.2; Activity [5]: 0.2 µmol/L/min; Flu intensity (HaCaT [6]): 6.4; Activity [7]: 1.2 µmol/L/min
CCOC(=O)c1cc2c(o1)C(=O)c1ccccc1C2=O	187	0.61	–
O=C1c2ccccc2C(=O)c2oc(-c3nnn[nH]3)cc21	380	> 30	–
CCN(CC)C(=O)c1cc2c(o1)C(=O)c1ccccc1C2=O	226	0.24	–
O=C1c2ccccc2C(=O)c2occc21	–	3.85	Flu intensity (HaCaT [3]): 601.1; Flu intensity (HaCaT [4]): 452.5; Activity [5]: 0.4 µmol/L/min; Flu intensity (HaCaT [6]): 13; Activity [7]: 2.2 µmol/L/min
O=C(O)c1cc2c(o1)C(=O)c1ccccc1C2=O	–	> 30	–
CCC(=O)c1cc2c(OC(C)=O)c3ccccc3c(OC(C)=O)c2o1	185	0.8	–
CCC(=O)c1cc2c(OC)c3ccccc3c(OC)c2o1	–	> 30	–
O=C(OCc1ccco1)c1cc2c(o1)C(=O)c1ccccc1C2=O	–	8.23	–
CCC(=O)c1cc2c(o1)C(=O)c1ccccc1C2=O	270	0.63	–
O=C(OCc1ccccc1)c1cc2c(o1)C(=O)c1ccccc1C2=O	–	> 30	–
O=C1c2c(O)cccc2Cc2cccc(O)c21 [ANTHRALIN]	239	–	–
O=C(c1cccnc1)c1cc2c(o1)C(=O)c1ccccc1C2=O	202	0.37	–
N#Cc1cc2c(o1)C(=O)c1ccccc1C2=O	181	0.89	–

SMILES	Activity (HaCaT [1]) [mU/ml]	IC50 (HaCaT [2]) [µM]	other results
O=C(c1cc2c(o1)C(=O)c1ccccc1C2=O)c1cccs1	169	0.67	–
O=C(c1ccccc1)c1cc2c(o1)C(=O)c1ccccc1C2=O	318	0.72	–
CC1=CC(=O)c2ccccc2C1=O [MENADIONE]	–	15.8	Flu intensity (HaCaT [3]): 457.2; Flu intensity (HaCaT [4]): 431.9; Activity [5]: 1 µmol/L/min; Flu intensity (HaCaT [6]): 44; Activity [7]: 2.1 µmol/L/min
CCc1noc(-c2cc3c(o2)C(=O)c2ccccc2C3=O)n1	157	0.17	Flu intensity (HaCaT [3]): 1279; Flu intensity (HaCaT [4]): 1287; Activity [5]: 1.9 µmol/L/min; Flu intensity (HaCaT [6]): 17; Activity [7]: 1.8 µmol/L/min; Ratio IC50 (HaCaT [8]): 5; Ratio IC50 (HaCaT [9]): 4
CC(=O)c1cc2c(o1)C(=O)c1ccccc1C2=O [NAPABUCASIN]	255	–	Flu intensity (HaCaT [3]): 741.4; Flu intensity (HaCaT [4]): 725.5; Activity [5]: 1.4 µmol/L/min; Flu intensity (HaCaT [6]): 20.5; Activity [7]: 3 µmol/L/min
O=C(O)/C=C/c1cc2c(o1)C(=O)c1ccccc1C2=O	–	> 30	–
O=C1c2ccccc2C(=O)c2oc(/C=N/O)cc21	–	2.34	–
O=Cc1cc2c(o1)C(=O)c1ccccc1C2=O	186	2.76	–
CCCOC(=O)c1cc2c(o1)C(=O)c1ccccc1C2=O	–	1.32	–
O=C1c2ccccc2C(=O)c2oc(/C=C/c3ccccc3)cc21	–	> 30	–
CC(=O)Oc1c2ccccc2c(OC(C)=O)c2oc(C(=O)c3ccccc3)cc12	193	0.92	–
CC(C)COC(=O)c1cc2c(o1)C(=O)c1ccccc1C2=O	–	2.86	–
N#Cc1ccc(/C=C/c2cc3c(o2)C(=O)c2ccccc2C3=O)cc1	–	7.73	–
O=C(c1ccco1)c1cc2c(o1)C(=O)c1ccccc1C2=O	167	0.55	–
COC(=O)c1cc2c(o1)C(=O)c1ccccc1C2=O	190	0.92	–
CCc1cc2c(o1)C(=O)c1ccccc1C2=O	–	12.2	–
O=C(OC1CCCCC1)c1cc2c(o1)C(=O)c1ccccc1C2=O	–	2.93	–
CC(C)C(=O)c1cc2c(o1)C(=O)c1ccccc1C2=O	–	0.44	–
CC(C)OC(=O)c1cc2c(o1)C(=O)c1ccccc1C2=O	–	0.99	–
CCOC(=O)/C=C/c1cc2c(o1)C(=O)c1ccccc1C2=O	–	2.51	–

Source: ChEMBL document CHEMBL2169815, “Synthesis and structure-activity relationships of lapacho analogues. 1. Suppression of human keratinocyte hyperproliferation by 2-substituted naphtho[2,3-b]furan-4,9-diones, activation by enzymatic one- and two-electron reduction, and intracellular generation of superoxide” (J Med Chem, 2012)
